This note sets out measurements from ChEMBL document CHEMBL1144562, “Synthesis of a new class of 2-anilino substituted nicotinyl arylsulfonylhydrazides as potential anticancer and antibacterial agents” (2007).

≈ marks a conversion by molar mass, not a printed value. A value given as a limit tells only on which side of the number the result lay.

Type in all cases: functional
The test system of experiment [1] is Staphylococcus epidermidis. Nature of the experiment: Antibacterial activity against Staphylococcus epidermidis MTCC 435 after 18 hrs. To be noted: MTCC 435, 18 h. In a few lines:
(§1)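 Disc diffusion (Kirby–Bauer) on Mueller-Hinton agar inoculated with fresh bacteria at 1-5 × 10^4 cfu mL-1. Compounds were dissolved in DMF at a range of concentrations, and discs were placed in triplicate. Plates were incubated at 30 °C for 18 h. MIC was taken as the lowest concentration giving no visible bacterial growth on the plate.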

Experiment [2] deals with Escherichia coli. Nature of the experiment: Antibacterial activity against Escherichia coli MTCC 448 after 18 hrs. To be noted: MTCC 448, 18 h. In a few lines: as §1
For experiment [3], the system named is Bacillus subtilis. Nature of the experiment: Antibacterial activity against Bacillus subtilis MTCC 441 after 18 hrs. The following applies: MTCC 441, 18 h. In a few lines: as §1
The test system of experiment [4] is Pseudomonas aeruginosa. Description: Antibacterial activity against Pseudomonas aeruginosa MTCC 424 after 18 hrs. To be noted: MTCC 424, 18 h. In a few lines:
as §1

The test system of experiment [5] is Vibrio. Description: Antibacterial activity against Vibrio species after 18 hrs. In a few lines:
as §1

Usually MIC stands for the lowest concentration found to suppress growth. On to `COc1ccc(Nc2ncccc2C(=O)NNS(=O)(=O)c2ccc(C)cc2)cc1`, for which the MIC in experiment [1] was 17 µg/mL (≈ 41.2 µM); in experiment [2] it was 15 µg/mL (≈ 36.4 µM); in experiment [3], 8 µg/mL (≈ 19.4 µM); in experiment [4] it was greater than 25 µg/mL; in experiment [5], 19 µg/mL (≈ 46.1 µM).

As to `O=C(NNS(=O)(=O)c1ccccc1)c1cccnc1Nc1ccccc1`, the MIC in experiment [1] was 21 µg/mL (≈ 57 µM); in experiment [2] it was 20 µg/mL (≈ 54.3 µM); in experiment [3], 17 µg/mL (≈ 46.1 µM); in experiment [4] it was greater than 25 µg/mL; in experiment [5] it was 20 µg/mL (≈ 54.3 µM).

`Nc1ccc(S(N)(=O)=O)cc1` [SULFANILAMIDE]: the MIC in experiment [1] was greater than 512 µg/mL; in experiment [2] it was greater than 128 µg/mL; in experiment [3], greater than 128 µg/mL; in experiment [4], greater than 512 µg/mL; in experiment [5], greater than 512 µg/mL.

Regarding `Cc1ccc(S(=O)(=O)NNC(=O)c2cccnc2Nc2ccc(Cl)cc2)cc1`, the MIC is 14 µg/mL (≈ 33.6 µM) in experiment [1]; 16 µg/mL (≈ 38.4 µM) in experiment [2]; 9 µg/mL (≈ 21.6 µM) in experiment [3]; greater than 25 µg/mL in experiment [4]; 23 µg/mL (≈ 55.2 µM) in experiment [5].

As for `CC(=O)Nc1ccc(S(=O)(=O)NNC(=O)c2cccnc2Nc2ccc(F)cc2)cc1`, the MIC was 19 µg/mL (≈ 42.8 µM) in experiment [1]; 20 µg/mL (≈ 45.1 µM) in experiment [2]; 16 µg/mL (≈ 36.1 µM) in experiment [3]; greater than 25 µg/mL in experiment [4]; 22 µg/mL (≈ 49.6 µM) in experiment [5].

As for `O=C(NNS(=O)(=O)c1ccc(F)cc1)c1cccnc1Nc1ccc(F)cc1`, the MIC in experiment [1] was 20 µg/mL (≈ 49.5 µM); in experiment [2], 13 µg/mL (≈ 32.1 µM); in experiment [3], 10 µg/mL (≈ 24.7 µM); in experiment [4] it was greater than 25 µg/mL; in experiment [5], 22 µg/mL (≈ 54.4 µM).

As to `Nc1ccc(S(=O)(=O)Nc2ncccn2)cc1` [SULFADIAZINE], the MIC in experiment [1] was determined as 20 µg/mL (≈ 79.9 µM); in experiment [2], 15 µg/mL (≈ 59.9 µM); in experiment [3], 18 µg/mL (≈ 71.9 µM); in experiment [4], 22 µg/mL (≈ 87.9 µM); in experiment [5] it was 13 µg/mL (≈ 51.9 µM).

For `O=C(NNS(=O)(=O)c1ccc(Cl)cc1)c1cccnc1Nc1ccc(F)cc1`, the MIC is 16 µg/mL (≈ 38 µM) in experiment [1]; 18 µg/mL (≈ 42.8 µM) in experiment [2]; 10 µg/mL (≈ 23.8 µM) in experiment [3]; greater than 25 µg/mL in experiment [4]; 21 µg/mL (≈ 49.9 µM) in experiment [5].
